Assay results as given in ChEMBL document CHEMBL4665734, “Optimization of globomycin analogs as novel gram-negative antibiotics” (Bioorg Med Chem Lett, 2020).
Converted amounts (≈) assume the structure as drawn. The source made the active and inactive calls. The rule behind the calls is not given here. Starred links: 1 amine or outer side, 2 acyl side, 3 side chain; linkers in the order of their positions; H or OH if unused. Non-standard residues stand in square brackets, D forms with d. Residues, ends and D or L forms follow the SMILES beside them. *: point of attachment. X6 = C[C@H](CO[C@H](CC1C[C@H]2CC[C@@H](C1)C2)[C@@H](C)C(=O)[*:2])N[*:1]; dAlaψ(CH2NBu)Nle = CCCC[C@@H](C(=O)[*:2])N(CCCC)C[C@@H](C)N[*:1]; X3 = C[C@H](CO[C@H](CC1CC2(CCC2)C1)[C@@H](C)C(=O)[*:2])N[*:1]; X1 = CCCCCC[C@@H](OC[C@@H](C)N[*:1])[C@@H](C)C(=O)[*:2]; Cyclobutyl(trans-3-NH2) = N[C@H]1C[C@H](*)C1; Gly(cHept) = N[C@H](C(=O)O)C1CCCCCC1; aThr = C[C@H](O)[C@H](N)C(=O)O; NMeL = CN[C@@H](CC(C)C)C(=O)O; Chg = N[C@H](C(=O)O)C1CCCCC1; NMeNva = CCC[C@H](NC)C(=O)O; X2 = NC[C@H]1C[C@H](*)C1; Dap = NC[C@H](N)C(=O)O; X5 = NCCCNCCC*

Legend:
[1] = Protein binding in mouse plasma; format: ADME, cell-free; settings: read-out: PPB (converted)
[2] = Half life in iv dosed rat; format: ADME, organism-based; settings: in vivo
[3] = Stability of the compound in rat plasma assessed as parent compound remaining after 24 hrs; format: ADME, cell-free; settings: read-out: Stabilty
Procedure, shortened: (§1)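 Test compound incubated for 24 hour in human, rat or mouse plasma. Stability is reported as the percentage of parent compound remaining.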

[4] = Protein binding in rat plasma; format: ADME, cell-free; settings: read-out: PPB (converted)
[5] = Stability of the compound in human plasma assessed as parent compound remaining after 24 hrs; format: ADME, cell-free; settings: read-out: Stabilty; procedure, shortened: as §1
[6] = Lipophilicity, logD of the compound at pH 7.4; settings: buffer, pH 7.4, logD
[7] = Clearance in rat liver microsomes; format: ADME, Microsome
Procedure, shortened: (§2)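 Intrinsic clearance in rat or mouse liver microsomes, expressed in mL/min/kg.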

[8] = Clearance in iv dosed rat; format: ADME, organism-based; settings: in vivo
[9] = Growth inhibition of Staphylococcus aureus USA300
[10] = Stability of the compound in mouse plasma assessed as parent compound remaining after 24 hrs; format: ADME, cell-free; settings: read-out: Stabilty; procedure, shortened: as §1
Escherichia coli [11] = experiment: Inhibition of LspA in Escherichia coli CFT073imp4213 harboring outer membrane-permeable mutant assessed as inhibition of bacterial growth
Procedure, shortened: (§3)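 Read-out is the minimum inhibitory concentration, reported in µM.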

[12] = Clearance in mouse liver microsomes; format: ADME, Microsome; procedure, shortened: as §2
Escherichia coli CFT073 = experiment: Inhibition of LspA in wild type Escherichia coli CFT073 assessed as inhibition of bacterial growth; procedure, shortened: as §3
[13] = Clearance in iv dosed mouse; format: ADME, organism-based; settings: in vivo
Acinetobacter baumannii = experiment: Inhibition of LspA in Acinetobacter baumannii assessed as inhibition of bacterial growth
Klebsiella pneumoniae = experiment: Inhibition of LspA in Klebsiella pneumoniae assessed as inhibition of bacterial growth
Pseudomonas aeruginosa = experiment: Inhibition of LspA in Pseudomonas aeruginosa assessed as inhibition of bacterial growth
Enterobacter cloacae = experiment: Inhibition of LspA in Enterobacter cloacae assessed as inhibition of bacterial growth
[14] = Half life in iv dosed mouse; format: ADME, organism-based; settings: in vivo
Jurkat = experiment: Cytotoxicity against human Jurkat cells; format: cell-based
Procedure, shortened: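 Jurkat cell growth assay. Result reported as antiproliferative EC50.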

[15] = Protein binding in plasma of iv dosed mouse infected with Escherichia coli 25922 assessed as free fraction; format: ADME, organism-based
[16] = Unbound drug concentration in plasma of iv dosed mouse infected with Escherichia coli 25922; format: ADME, organism-based; settings: in vivo
Procedure, shortened: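 Same infected neutropenic mouse thigh model (E. coli 25922, 20 hour IV infusion). Unbound concentration was derived from the average blood concentration and the free fraction in mouse plasma.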

Escherichia coli [17] = experiment: In vivo inhibition of LspA in Escherichia coli 25922 infected in iv infused mouse neutropenic thigh infection model assessed as reduction in CFU infused for 20 hrs; format: functional, organism-based; settings: ATCC 25922
Procedure, shortened: (§4)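 Neutropenic mouse thigh model infected with E. coli 25922. Compound given by IV infusion over 20 hour. Average blood concentration was measured during the infusion, and thigh CFU was compared with vehicle-treated animals.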

[18] = test system: Escherichia coli ATCC 25922; experiment: Inhibition of LspA in wild type Escherichia coli 25922 assessed as inhibition of bacterial growth; procedure, shortened: as §3
[19] = Drug concentration in blood of iv dosed mouse infected with Escherichia coli 25922 infused for 20 hrs; format: ADME, organism-based; settings: read-out: Ct; procedure, shortened: as §4

Row | fraction unbound [1] | half-life [2] | remaining at 24 h [3] | fraction unbound [4] | remaining at 24 h [5] | logD [6] | clearance [8] | remaining at 24 h [10] | CLhep predicted [12] | MIC (Escherichia coli CFT073) | clearance [13] | MIC (Acinetobacter baumannii) | MIC (Klebsiella pneumoniae) | MIC (Pseudomonas aeruginosa) | MIC (Enterobacter cloacae) | half-life [14] | SMILES | CLhep predicted [7] | MIC [9] | MIC (Escherichia coli [11]) | EC50 (Jurkat) | other results
1 | 0.007 | 3.2 h | 90% | 0.022 | 103% | 2.2 | 40 mL/min/kg | 84% | 48 mL/min/kg | 2.2 µM (≈ 1.67 µg/mL) | 11 mL/min/kg | 18 µM (≈ 13.7 µg/mL) | 8.8 µM (≈ 6.69 µg/mL) | 71 µM (≈ 54 µg/mL) | 6.3 µM (≈ 4.79 µg/mL) | 4 h | CCC[C@H]1C(=O)N[C@@H](C2CCCCCC2)C(=O)N[C@@H](CN)C(=O)N[C@@H](CO[C@H]2C[C@H](N)C2)C(=O)N[C@H](C)CO[C@H](CC2CC3(CCC3)C2)[C@@H](C)C(=O)N1C (cyclo([Dap]S(Cyclobutyl(trans-3-NH2))[X3][NMeNva][Gly(cHept)])) | 28 mL/min/kg | 25 µM (≈ 19 µg/mL) |  |  | 
2 | 0.003 | 5.8 h | 94% | 0.026 | 99% | 1.7 | 15 mL/min/kg | 95% | 41 mL/min/kg | 0.78 µM (≈ 0.604 µg/mL) | 17 mL/min/kg | 25 µM (≈ 19.4 µg/mL) | 8.8 µM (≈ 6.81 µg/mL) | 100 µM (≈ 77.4 µg/mL) | 3.1 µM (≈ 2.4 µg/mL) | 2.1 h | CCC[C@H]1C(=O)N[C@@H](C2CCCCCC2)C(=O)N[C@@H](CN)C(=O)N[C@@H](CO[C@H]2C[C@H](N)C2)C(=O)N[C@H](C)CO[C@H](CC2C[C@H]3CC[C@@H](C2)C3)[C@@H](C)C(=O)N1C (stereo partly drawn) (cyclo([Dap]S(Cyclobutyl(trans-3-NH2))[X6][NMeNva][Gly(cHept)])) | 21 mL/min/kg | 50 µM (≈ 38.7 µg/mL) |  | > 100 µM | 
3 | 0.001 |  | 118% | 0.025 | 103% | 0.7 |  | 106% | 53 mL/min/kg | 1.6 µM (≈ 1.29 µg/mL) | 12 mL/min/kg | 50 µM (≈ 40.3 µg/mL) | 3.1 µM (≈ 2.5 µg/mL) | 50 µM (≈ 40.3 µg/mL) | 3.1 µM (≈ 2.5 µg/mL) | 4.6 h | CCC[C@H]1C(=O)N[C@@H](C2CCCCCC2)C(=O)N[C@@H](CN)C(=O)N[C@@H](COCCCNCCCN)C(=O)N[C@H](C)CO[C@H](CC2CC3(CCC3)C2)[C@@H](C)C(=O)N1C (cyclo([Dap]S(X5)[X3][NMeNva][Gly(cHept)])) |  | 18 µM (≈ 14.5 µg/mL) |  | > 50 µM | 

Row | SMILES | fraction unbound [1] | half-life [2] | remaining at 24 h [3] | fraction unbound [4] | remaining at 24 h [5] | logD [6] | clearance [8] | remaining at 24 h [10] | CLhep predicted [12] | MIC (Escherichia coli CFT073) | clearance [13] | MIC (Acinetobacter baumannii) | MIC (Klebsiella pneumoniae) | MIC (Pseudomonas aeruginosa) | MIC (Enterobacter cloacae) | half-life [14] | CLhep predicted [7] | MIC [9] | MIC (Escherichia coli [11]) | EC50 (Jurkat) | other results
4 | CCCC[C@H]1C(=O)N(C)[C@@H](CC(C)C)C(=O)N[C@@H](C2CCCCC2)C(=O)N[C@@H](CN)C(=O)N[C@@H]([C@H](C)O)C(=O)N[C@H](C)CN1CCCC (cyclo([Chg][Dap][aThr][dAlaψ(CH2NBu)Nle][NMeL])) | 0.004 | 2.6 h | 102% | 0.005 | 97% | 3.4 | 53 mL/min/kg | 89% | 77 mL/min/kg | 1.6 µM (≈ 1.09 µg/mL) |  |  |  |  |  |  | 27 mL/min/kg | 71 µM (≈ 48.3 µg/mL) | 0.017 µM (≈ 0.0116 µg/mL) |  | 
5 | CCCCCC[C@H]1OC[C@@H](C)NC(=O)[C@H](CO[C@H]2C[C@H](CN)C2)NC(=O)[C@H](CN)NC(=O)[C@H](C2CCCCCC2)NC(=O)[C@H](CCC)N(C)C(=O)[C@@H]1C (cyclo([Dap]S(X2)[X1][NMeNva][Gly(cHept)])) | 0.011 |  | 96% | 0.033 | 98% | 1.6 |  | 101% | 43 mL/min/kg | 3.1 µM (≈ 2.33 µg/mL) | 2.9 mL/min/kg | 18 µM (≈ 13.5 µg/mL) | 18 µM (≈ 13.5 µg/mL) | 100 µM (≈ 75 µg/mL) | 6.3 µM (≈ 4.73 µg/mL) | 4 h | 20 mL/min/kg | 50 µM (≈ 37.5 µg/mL) | 0.048 µM (≈ 0.036 µg/mL) | > 100 µM | fraction unbound [15]: 0.011; Cp(f) [16]: 0.3 µM; Activity (Escherichia coli [17]): inactive; MIC [18]: 3.1 µM (≈ 2.33 µg/mL); concentration at 20 h [19]: 27 µM
